{
  "source": "paper PMC4955407",
  "about": "(Journal of medicinal chemistry, 2015)",
  "molecules": {"B1": {"name": "E-box SPR oligonucleotide (dsDNA)", "DNA 1": "TGAAGCAGACCACGTGGTCGTCTTCA", "DNA 2": "TGAAGACGACCACGTGGTCTGCTTCA"}},
  "key": {"c-Myc–Max(S)/DNA complex": {"molecular_target": "c-Myc–Max(S)/DNA complex (Homo sapiens, UniProt P01106)", "assay": "EMSA, disruption of c-Myc–Max", "type": "biochemical", "conditions": "100 µM compound, n = 1", "how_it_was_run": "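His6-tagged proteins were expressed in E. coli BL21DE3(pLysS) with IPTG induction and purified on Ni-NTA under 8 M urea. The tag was removed with TEV protease, giving >95% purity. Each protein at 30 nM was mixed with 30 nM HEX-labelled double-stranded oligonucleotide carrying a c-Myc binding site. Complexes were resolved by gel shift.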"}, "c-Myc–Max(S) heterodimer": {"molecular_target": "c-Myc–Max(S) heterodimer (Homo sapiens, UniProt P01106)", "assay": "SPR, c-Myc–Max", "type": "binding"}, "[1]": {"test_system": "HL60 promyelocytic leukemia cells", "assay": "Cell cycle analysis, propidium iodide", "type": "cell-based, human", "conditions": "HL60, 24 h"}, "[2]": {"test_system": "H460 large cell lung cancer cells", "assay": "Neutral lipid quantification, BODIPY-459/503", "type": "cell-based", "conditions": "H460, 48 h", "how_it_was_run": "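Sub-confluent H460 cells were treated with test compound for 48 h, then washed, trypsinised and resuspended in PBS. […] was added in PBS at 50 µg/ml, and cells were stained for 30 min at ambient temperature. After three PBS washes, cells were analysed by flow cytometry. Mean fluorescence was expressed as a ratio to untreated controls stained in parallel, from biological triplicates.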"}, "[3]": {"test_system": "NF-κB reporter in HeLa cells", "assay": "Luciferase reporter, NF-κB binding sites", "type": "cell-based", "conditions": "6 h"}, "[4]": {"molecular_target": "c-Myc–Max heterodimers in HL60 cells (Homo sapiens, UniProt P01106)", "sequence (P01106 whole entry, one chain of several)": "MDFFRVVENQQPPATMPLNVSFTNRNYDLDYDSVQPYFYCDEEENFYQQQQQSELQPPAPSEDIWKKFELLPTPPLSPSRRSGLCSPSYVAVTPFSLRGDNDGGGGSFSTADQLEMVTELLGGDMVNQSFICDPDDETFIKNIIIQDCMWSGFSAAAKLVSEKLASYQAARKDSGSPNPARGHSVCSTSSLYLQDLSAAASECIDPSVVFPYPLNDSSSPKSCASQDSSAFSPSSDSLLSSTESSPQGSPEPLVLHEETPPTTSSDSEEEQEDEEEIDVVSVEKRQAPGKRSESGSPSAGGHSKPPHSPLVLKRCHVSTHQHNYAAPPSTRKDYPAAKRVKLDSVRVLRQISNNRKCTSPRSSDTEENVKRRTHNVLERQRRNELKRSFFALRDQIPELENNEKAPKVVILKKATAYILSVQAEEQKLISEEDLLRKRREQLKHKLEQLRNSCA", "assay": "c-Myc–Max co-immunoprecipitation", "type": "cell-based", "conditions": "HL60, 6 h", "how_it_was_run": "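About 5 × 10^6 HL60 cells were exposed to test compound or DMSO vehicle for 6 h. Cells were pelleted at 500 × g, washed in ice-cold PBS and lysed in IP buffer, keeping an input aliquot. Max was immunoprecipitated, and precipitates were washed three times. They were run on 10% SDS-PAGE and immunoblotted with anti-Myc monoclonal 9E10 (1:1000).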"}, "[5]": {"test_system": "c-Myc-dependent reporter (wt-Myc) in HeLa cells", "assay": "Luciferase reporter, c-Myc binding sites", "type": "cell-based", "conditions": "6 h"}, "Solubility": {"assay": "Solubility", "type": "physicochemical"}, "U266": {"test_system": "U266", "conditions": "read-out: Growth inhibition IC50, U266; U266 myeloma, expresses L-Myc; cited from earlier work"}, "[6]": {"conditions": "metabolism of the nitro group; cited from earlier work"}, "Max(L)": {"molecular_target": "Max(L) (Homo sapiens, UniProt P61244 1-160)", "assay": "SPR"}, "[7]": {"molecular_target": "c-Myc bHLH-ZIP domain;Max(S) (Homo sapiens;Homo sapiens, UniProt P01106-1;P61244-2 353-437;1-151, |)", "assay": "SPR"}},
  "data": [
    {"molecule": "CC(C)COc1cc(C(=O)O)ccc1NC(=O)c1ccc([N+](=O)[O-])c(OCC(C)C)c1", "note": "[4aa, 3-Isobutoxy-4-(3-isobutoxy-4-nitrobenzamido)benzoic acid]", "values": [
      {"measurement": "EMSA screening, disruption of c-Myc–Max(S)/DNA binding", "setting": "c-Myc–Max(S)/DNA complex", "result": "potent activity"}
    ]},
    {"molecule": "CC(C)COc1cc(C(=O)O)ccc1NC(=O)c1ccc([N+](=O)[O-])c(OCc2ccccc2)c1", "note": "[4ca, 3-Isobutoxy-4-(3-benzyloxy-4-nitrobenzamido)benzoic acid]", "values": [
      {"measurement": "EMSA screening, disruption of c-Myc–Max(S)/DNA binding", "setting": "c-Myc–Max(S)/DNA complex", "result": "complete disruption"}
    ]},
    {"molecule": "CC(C)COc1cc(C(=O)O)ccc1NC(=O)c1ccc([N+](=O)[O-])c(OCc2cccc3ccccc23)c1", "note": "[4da, 3-Isobutoxy-4-(3-(naphthalen-1-ylmethoxy)-4-nitrobenzamido)benzoic acid]", "values": [
      {"measurement": "Kd", "setting": "c-Myc–Max(S) heterodimer", "result": "~10", "unit": "µM"},
      {"measurement": "Kd by SPR, pre-formed heterodimers", "setting": "c-Myc–Max(S) heterodimer; c-Myc–Max(S) heterodimers pre-formed before addition of compound (Figure 4E)", "result": "somewhat higher Kd"},
      {"measurement": "Cell cycle arrest", "setting": "[1]", "result": "promoted a G0/G1 arrest"},
      {"measurement": "Neutral lipid accumulation", "setting": "[2]", "result": "increase in neutral lipid stores"},
      {"measurement": "EMSA screening, disruption of c-Myc–Max(S)/DNA binding", "setting": "c-Myc–Max(S)/DNA complex", "result": "potent activity"},
      {"measurement": "Luciferase activity, NF-kB vector", "setting": "[3]", "result": "no inhibition of luciferase was observed"},
      {"measurement": "c-Myc–Max association by co-IP", "setting": "[4]", "result": "remain largely intact"},
      {"measurement": "Luciferase activity, wt-c-Myc vector", "setting": "[5]", "result": "dose-dependent inhibition of luciferase"}
    ]},
    {"molecule": "COC(=O)c1ccc(NC(=O)c2ccc([N+](=O)[O-])c(OC(C)C)c2)c(OCC(C)C)c1", "note": "[14ba, Methyl 3-isobutoxy-4-(3-isopropoxy-4-nitrobenzamido)benzoate]", "values": [
      {"measurement": "Solubility", "setting": "Solubility", "result": "poor solubilities"},
      {"measurement": "EMSA screening, disruption of c-Myc–Max(S)/DNA binding", "setting": "c-Myc–Max(S)/DNA complex", "result": "modest inhibitory activities"}
    ]},
    {"molecule": "CCc1ccc(/C=C2\\SC(=S)NC2=O)cc1", "note": "[10058-F4, reference compound]", "values": [
      {"measurement": "IC50", "setting": "U266", "result": "~100", "unit": "µM"},
      {"measurement": "Cell cycle arrest", "setting": "[1]", "result": "promoted a G0/G1 arrest"},
      {"measurement": "c-Myc–Max association by co-IP", "setting": "[4]", "result": "abrogated c-Myc’s association with Max"}
    ]},
    {"molecule": "O=[N+]([O-])c1ccc(Nc2ccccc2-c2ccccc2)c2nonc12", "note": "[compound 2, reference compound]", "values": [
      {"measurement": "Neutral lipid accumulation", "setting": "[2]", "result": "increase in neutral lipid stores"},
      {"measurement": "Luciferase activity, NF-kB vector", "setting": "[3]", "result": "no inhibition of luciferase was observed"},
      {"measurement": "Half-life", "setting": "[6]", "result": "short half-life"},
      {"measurement": "Luciferase activity, wt-c-Myc vector", "setting": "[5]", "result": "dose-dependent inhibition of luciferase"}
    ]},
    {"molecule": "CC(C)COc1cc(C(=O)O)ccc1NC(=O)c1ccc([N+](=O)[O-])c(OCC(C)C)n1", "note": "[compound 15, 3-Isobutoxy-4-(6-isobutoxy-5-nitropicolinamido)benzoic acid]", "values": [
      {"measurement": "EMSA screening, disruption of c-Myc–Max(S)/DNA binding", "setting": "c-Myc–Max(S)/DNA complex", "result": "complete disruption"}
    ]},
    {"molecule": "CC(C)COc1nc(C(=O)O)ccc1NC(=O)c1ccc([N+](=O)[O-])c(OCC(C)C)n1", "note": "[compound 16, 6-Isobutoxy-5-(6-isobutoxy-5-nitropicolinamido)picolinic acid]", "values": [
      {"measurement": "EMSA screening, disruption of c-Myc–Max(S)/DNA binding", "setting": "c-Myc–Max(S)/DNA complex", "result": "complete disruption"}
    ]},
    {"molecule": "CCOC(=O)C(=O)Nc1ccc(C(=O)Nc2ccc(C(=O)O)cc2OCC(C)C)cc1OCC(C)C", "note": "[compound 21, 4-(4-(2-Ethoxy-2-oxoacetamido)-3-isobutoxybenzamido)-3-isobutoxybenzoic acid]", "values": [
      {"measurement": "EMSA screening, disruption of c-Myc–Max(S)/DNA binding", "setting": "c-Myc–Max(S)/DNA complex", "result": "complete disruption"}
    ]},
    {"molecule": "Methyl 3-benzyloxy-4-(3-isobutoxy-4-nitrobenzamido)benzoate [14ca]", "values": [
      {"measurement": "EMSA screening, disruption of c-Myc–Max(S)/DNA binding", "setting": "c-Myc–Max(S)/DNA complex", "result": "modest inhibitory activities"}
    ]},
    {"molecule": "B1", "values": [
      {"measurement": "binding result", "setting": "Max(L)", "result": "binds"},
      {"measurement": "binding result", "setting": "[7]", "result": "binds"}
    ]}
  ]
}
